Measured values as given in ChEMBL document CHEMBL1132292, “Potentiation of cADPR-induced Ca(2+)-release by methylxanthine analogues” (1999).

System: not listed separately
Test: Compound was screened for their ability to potentiate [Ca2+] release induced by cADRP(an endogenous modulator of ryanodine receptor) in sea urchin egg homogenates at a concentration of 2 mM
Format: functional, tissue-based
In short: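 Lytechinus pictus egg homogenate (2.5%, from 50% stocks), Ca2+-loaded 3 h at room temperature in Glu-IM (pH 7.2) with 0.5 mM ATP, phosphocreatine/creatine phosphokinase, oligomycin, antimycin, azide and 3 μM fluo-3. Fluo-3 fluorescence (ex 490/em 535 nm) read at 17 °C. Methylxanthine at 2 mM added 1 min before a daily-chosen, slightly active cADPR concentration. Caffeine run daily as standard.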

**Q.** With `O=c1[nH]c(=O)c2nc[nH]c2[nH]1` as the molecule, how does the Potentiation read?
**A.** 41%

**Q.** Which Potentiation does the source give for `Cn1c(=O)c2[nH]cnc2n(C)c1=O` here?
**A.** 95.3%

System: not listed separately
Test: compound was screened for their ability to potentiate [Ca2+] release induced by cADRP(an endogenous modulator of ryanodine receptor) in sea urchin egg homogenates at a concentration 1 mM
Format: functional, tissue-based
In short: (§1)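 Lytechinus pictus egg homogenate (2.5%, from 50% stocks) in Glu-IM (pH 7.2, Hepes). It was Ca2+-loaded for 3 h at room temperature with 0.5 mM ATP, creatine kinase/phosphocreatine, oligomycin, antimycin, azide and 3 μM fluo-3. Fluo-3 fluorescence (ex 490/em 535 nm) was read at 17 °C. Methylxanthine was added 1 min before a slightly releasing cADPR concentration chosen from each experiment's cADPR concentration–response curve. Caffeine was run daily as standard.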

**Q.** Which Potentiation does the source give for `Cn1c(=O)c2c(ncn2C)n(C)c1=O` [CAFFEINE] here?
**A.** 100%

System: not listed separately
Test: compound was screened for their ability to potentiate [Ca2+] release induced by cADRP(an endogenous modulator of ryanodine receptor) in sea urchin egg homogenates at a concentration 2 mM
Format: functional, tissue-based
In short: as §1

**Q.** Which Potentiation does the source give for `Cn1c(=O)c2ncn(C)c2n(C)c1=O` here?
**A.** 28.7%

System: not listed separately
Test: Calcium release at 2 mM as percent of 1 mM caffeine effect

**Q.** With `Cn1c(=O)c2c(ncn2C)n(C)c1=O` [CAFFEINE] as the molecule, how does the Activity read?
**A.** 100%

System: Lytechinus pictus
Test: Percent of 1 mM Caffeine effect to release [Ca2+] at 1 mM in sea urchin egg homogenate

**Q.** Which Activity does the source give for `CC(O)CCCCCCn1cnc2c1c(=O)n(C)c(=O)n2C` (stereo not drawn) here?
**A.** 98%

**Q.** For `CCOC(=O)CCCCCn1c(=O)c2c(ncn2C)n(C)c1=O`, which Activity is on record?
**A.** 103%

**Q.** With `Cn1cnc2c1c(=O)n(CCCCCC(=O)O)c(=O)n2C` as the molecule, how does the Activity read?
**A.** 61%

**Q.** For `C#CCn1c(=O)c2c(ncn2CCCCCCC(C)=O)n(C)c1=O`, which Activity is on record?
**A.** 98%

**Q.** With `Cn1c(=O)c2c(ncn2CCCCCCCCCCO)n(C)c1=O` as the molecule, how does the Activity read?
**A.** 113%

**Q.** Which Activity does the source give for `Cn1c(=O)c2c(ncn2CCCCCC(=O)O)n(C)c1=O` here?
**A.** 9.4%

**Q.** With `CCOC(=O)CCCCCn1cnc2c1c(=O)n(C)c(=O)n2C` as the molecule, how does the Activity read?
**A.** 145%

**Q.** For `Cn1c(=O)c2c(ncn2CCCCCCO)n(C)c1=O`, which Activity is on record?
**A.** 97%

**Q.** For `Cn1c(=O)c2c(ncn2CC(=O)O)n(C)c1=O` [ACEFYLLINE], which Activity is on record?
**A.** 1.4%

**Q.** For `CCOC(=O)Cn1cnc2c1c(=O)n(C)c(=O)n2C`, which Activity is on record?
**A.** 87%

**Q.** Which Activity does the source give for `CC(=O)CCCCCCCCn1cnc2c1c(=O)n(C)c(=O)n2C` here?
**A.** 62%

System: Lytechinus pictus
Test: Calcium release in sea urchin egg homogenate at 2 mM as percent of 1 mM caffeine effect

**Q.** For `CC(=O)CCCCCn1c(=O)c2c(ncn2C)n(C)c1=O`, which Activity is on record?
**A.** 96%

**Q.** For `Cn1c(=O)c2c(ncn2CCCCO)n(C)c1=O`, which Activity is on record?
**A.** 81%

**Q.** For `CC(=O)CCCn1cnc2c1c(=O)n(C)c(=O)n2C`, which Activity is on record?
**A.** 60%

**Q.** With `Cn1c(=O)c2c(ncn2CCCCCc2ccccc2)n(C)c1=O` as the molecule, how does the Activity read?
**A.** 70%

**Q.** For `C=CCn1cnc2c1c(=O)n(C)c(=O)n2C`, which Activity is on record?
**A.** 100%

**Q.** With `CC(=O)Cn1c(=O)c2c(ncn2CC(C)=O)n(C)c1=O` as the molecule, how does the Activity read?
**A.** 17%

**Q.** Which Activity does the source give for `CC(=O)Cn1cnc2c1c(=O)n(C)c(=O)n2C` here?
**A.** 65%

**Q.** For `CC(=O)CCCCCn1c(=O)c2c(ncn2CCCC(C)=O)n(C)c1=O`, which Activity is on record?
**A.** 38%

**Q.** For `C#CCn1c(=O)c2c(ncn2CCCC(C)=O)n(C)c1=O`, which Activity is on record?
**A.** 81%

**Q.** Which Activity does the source give for `CC(=O)CCCCn1cnc2c1c(=O)n(C)c(=O)n2C` [LOMIFYLLINE] here?
**A.** 65%

**Q.** For `Cn1c(=O)c2c(ncn2CCO)n(C)c1=O` [ETOFYLLINE], which Activity is on record?
**A.** 43%

**Q.** With `CC(=O)CCn1cnc2c1c(=O)n(C)c(=O)n2C` as the molecule, how does the Activity read?
**A.** 97%

**Q.** With `CC(=O)Cn1c(=O)c2c(ncn2C)n(C)c1=O` as the molecule, how does the Activity read?
**A.** 43%

**Q.** Which Activity does the source give for `CC(=O)CCCn1c(=O)c2c(ncn2C)n(C)c1=O` here?
**A.** 37%

**Q.** With `CC(=O)CCn1c(=O)c2c(ncn2C)n(C)c1=O` as the molecule, how does the Activity read?
**A.** 46%

**Q.** For `CC(O)CCCn1cnc2c1c(=O)n(C)c(=O)n2C` (stereo not drawn), which Activity is on record?
**A.** 82%

**Q.** Which Activity does the source give for `CC(=O)CCCCCCn1cnc2c1c(=O)n(C)c(=O)n2C` here?
**A.** 112%

**Q.** With `CC(O)CCCn1c(=O)c2c(ncn2C)n(C)c1=O` (stereo not drawn) as the molecule, how does the Activity read?
**A.** 59%

**Q.** With `CC(=O)CCCCCn1cnc2c1c(=O)n(C)c(=O)n2C` as the molecule, how does the Activity read?
**A.** 107%

**Q.** With `CC(O)CCCCCn1c(=O)c2c(ncn2C)n(C)c1=O` (stereo not drawn) as the molecule, how does the Activity read?
**A.** 54%

**Q.** With `CC(=O)CCCn1cnc2c1c(=O)n(CC(C)=O)c(=O)n2C` as the molecule, how does the Activity read?
**A.** 6.7%

**Q.** With `CC(O)Cn1c(=O)c2c(ncn2C)n(C)c1=O` (stereo not drawn) [PROTHEOBROMINE] as the molecule, how does the Activity read?
**A.** 83%

**Q.** Which Activity does the source give for `CC(O)CCCCCn1cnc2c1c(=O)n(C)c(=O)n2C` (stereo not drawn) here?
**A.** 105%

**Q.** With `CC(=O)CCCCCCn1c(=O)c2c(ncn2C)n(C)c1=O` as the molecule, how does the Activity read?
**A.** 76%

**Q.** Which Activity does the source give for `Cn1c(=O)c2nc[nH]c2n(C)c1=O.O` [THEOPHYLLINE] here?
**A.** 106%

**Q.** With `CC(O)Cn1cnc2c1c(=O)n(C)c(=O)n2C` (stereo not drawn) [PROXYPHYLLINE] as the molecule, how does the Activity read?
**A.** 47%

**Q.** With `CC(=O)CCCCCn1c(=O)c2c(ncn2CCCCCC(C)=O)n(C)c1=O` as the molecule, how does the Activity read?
**A.** 54%
